Assay results taken from ChEMBL document CHEMBL2417504, “A fundamental relationship between hydrophobic properties and biological activity for the duocarmycin class of DNA-alkylating antitumor drugs: hydrophobic-binding-driven bonding” (J Med Chem, 2013).
≈ marks a conversion by molar mass, not a printed value.

Key:
[1] = Displacement of ethidium bromide from hairpin 5'AAAAA duplex DNA sequence (unknown origin) at 2 equivalent compound dose after 5 mins by FID assay
[2] = Induction of w794 DNA alkylation (unknown origin) after 2 hrs by densitometric analysis relative to duocarmycin SA
In short: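 Loss of full-length labeled DNA quantified by densitometry of remaining non-alkylated DNA. Relative alkylation efficiency corrected for the 10-fold differences in compound concentrations used.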

L1210 = experiment: Cytotoxicity against mouse L1210 cells after 72 hrs by phosphatase assay; format: functional, cell-based; settings: L1210, 72 h
In short: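 L1210 mouse lymphocytic leukemia cells seeded at 30,000 cells/mL in DMEM + 10% FBS, 100 μL/well, 24 h at 37 °C, 5% CO2; DMSO serial 10-fold dilutions added, six concentrations over 0–100 nM or 0–1000 nM, duplicate, 72 h.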

[3] = Solubility of the compound in water after 40 hrs; format: physicochemical; settings: for solubility at 40 h: water; for solubility: buffer, 40 h
[4] = Displacement of ethidium bromide from hairpin 5'AAAAA duplex DNA sequence (unknown origin) at 10 equivalent compound dose after 5 mins by FID assay

Which inhibition [1] does the source give for `COCCOc1cc2cc(C(=O)N3C[C@@H](CCl)c4c3cc(O)c3[nH]c(C(=O)OC)cc43)[nH]c2c(OCCOC)c1OCCOC` here?
The inhibition was 10%.

What about the fold change (FC) [2] of the same molecule?
Its fold change (FC) is 0.9.

What about the IC50 (L1210) of the same molecule?
The IC50 was 0.037 nM.

What about the solubility at 40 h [3] of the same molecule?
Its solubility at 40 h is 740 µg/mL (≈ 1150 µM).

What about the inhibition [4] of the same molecule?
The inhibition was 50%.

With `COC(=O)c1cc2c3c(cc(O)c2[nH]1)N(C(=O)c1cc2cc(OC)c(OC)c(OC)c2[nH]1)C[C@H]3CCl` as the molecule, how does the inhibition [1] read?
Its inhibition is 53%.

What about the fold change (FC) [2] of the same molecule?
Its fold change (FC) is 1.

What about the IC50 (L1210) of the same molecule?
The IC50 was 0.008 nM.

What about the solubility at 40 h [3] of the same molecule?
Its solubility at 40 h is 460 µg/mL (≈ 895 µM).

And the inhibition [4]?
The inhibition was 97%.

With `COCCOCCOc1c(OC)cc2cc(C(=O)N3C[C@@H](CCl)c4c3cc(O)c3[nH]c(C(=O)OC)cc43)[nH]c2c1OC` as the molecule, how does the IC50 (L1210) read?
Its IC50 is 0.035 nM.

With `COCCOCCOCCOCCOc1c(OC)cc2cc(C(=O)N3C[C@@H](CCl)c4c3cc(O)c3[nH]c(C(=O)OC)cc43)[nH]c2c1OC` as the molecule, how does the IC50 (L1210) read?
Its IC50 is 0.11 nM.

With `COCCOCCOc1cc2cc(C(=O)N3C[C@@H](CCl)c4c3cc(O)c3[nH]c(C(=O)OC)cc43)[nH]c2c(OCCOCCOC)c1OCCOCCOC` as the molecule, how does the inhibition [1] read?
Its inhibition is 0%.

And the fold change (FC) [2]?
Its fold change (FC) is 0.08.

And the IC50 (L1210)?
Its IC50 is 0.26 nM.

And the solubility at 40 h [3]?
The solubility at 40 h was 2000 µg/mL (≈ 2570 µM).

And the inhibition [4]?
Its inhibition is 27%.

For `COCCOCCOCCOCCOc1cc2cc(C(=O)N3C[C@@H](CCl)c4c3cc(O)c3[nH]c(C(=O)OC)cc43)[nH]c2c(OCCOCCOCCOCCOC)c1OCCOCCOCCOCCOC`, which fold change (FC) [2] is on record?
The fold change (FC) was 0.001.

And the IC50 (L1210)?
Its IC50 is 35 nM.

And the solubility [3]?
The solubility was over 19000 µg/mL.

Which IC50 (L1210) does the source give for `COCCOc1c(OC)cc2cc(C(=O)N3C[C@@H](CCl)c4c3cc(O)c3[nH]c(C(=O)OC)cc43)[nH]c2c1OC` here?
The IC50 was 0.018 nM.

Which IC50 (L1210) does the source give for `COCCOCCOCCOc1c(OC)cc2cc(C(=O)N3C[C@@H](CCl)c4c3cc(O)c3[nH]c(C(=O)OC)cc43)[nH]c2c1OC` here?
The IC50 was 0.07 nM.

With `COCCOCCOCCOc1cc2cc(C(=O)N3C[C@@H](CCl)c4c3cc(O)c3[nH]c(C(=O)OC)cc43)[nH]c2c(OCCOCCOCCOC)c1OCCOCCOCCOC` as the molecule, how does the fold change (FC) [2] read?
Its fold change (FC) is 0.009.

And the IC50 (L1210)?
Its IC50 is 3.5 nM.

And the solubility [3]?
The solubility was 80000 µg/mL (≈ 87900 µM).

For `COCCOCCOCCOCCOCCOc1c(OC)cc2cc(C(=O)N3C[C@@H](CCl)c4c3cc(O)c3[nH]c(C(=O)OC)cc43)[nH]c2c1OC`, which IC50 (L1210) is on record?
The IC50 was 0.25 nM.

What does the source list for `COCCOCCOCCOCCOCCOc1cc2cc(C(=O)N3C[C@@H](CCl)c4c3cc(O)c3[nH]c(C(=O)OC)cc43)[nH]c2c(OCCOCCOCCOCCOCCOC)c1OCCOCCOCCOCCOCCOC`?
fold change (FC) [2]: 0.0002; IC50 (L1210): 370 nM; solubility [3]: > 12000 µg/mL
